Laboratory results published in ChEMBL document CHEMBL4411287, “Discovery and optimization of a series of 3-substituted indazole derivatives as multi-target kinase inhibitors for the treatment of lung squamous cell carcinoma” (Eur J Med Chem, 2019).

Tests used:
[1] = Cmax in ICR(CD-1) mouse at 10 mg/kg, po administered via gavage by triple quadrupole mass spectrometric analysis; format: ADME, organism-based; set-up: dose 10 mg/kg, route oral; settings: in vivo
Procedure, shortened: (§1)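 Oral gavage at 1 mg/mL in 1% Tween80/water to male ICR mice (18-22 g, n=3). Plasma sampled at 0.25, 0.5, 1, 2, 4, 8 and 24 h, protein precipitated with methanol:acetonitrile (1:1) containing internal standard, and quantified by UPLC-triple quadrupole MS. AUC and MRT were taken from per-animal time-concentration curves. Cmax is the maximum plasma level and Tmax the time to reach it.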

[2] = AUC (0 to t) in ICR(CD-1) mouse at 10 mg/kg, po administered via gavage by triple quadrupole mass spectrometric analysis; format: ADME, organism-based; settings: in vivo; procedure, shortened: as §1
[3] = MRT in ICR(CD-1) mouse at 10 mg/kg, po administered via gavage by triple quadrupole mass spectrometric analysis; format: ADME, organism-based; settings: in vivo
Procedure, shortened: (§2)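 Dosed by gavage at 1 mg/mL in 1% Tween80/water to male ICR mice, 18-22 g, n=3. Blood taken at 0.25, 0.5, 1, 2, 4, 8 and 24 h. Plasma precipitated with methanol:acetonitrile (1:1) containing internal standard, then UPLC-MS/MS on a C18 column with an ammonium acetate/formic acid–acetonitrile gradient. Tmax read directly from the data; MRT calculated per animal from concentration–time curves.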

KG-1 = experiment: Antiproliferative activity against human KG1 cells after 72 hrs by CCK8 assay; settings: KG-1, 72 h
[4] = Half life in ICR(CD-1) mouse at 10 mg/kg, po administered via gavage by triple quadrupole mass spectrometric analysis; format: ADME, organism-based; settings: in vivo; procedure, shortened: as §1
[5] = AUC (0 to infinity) in ICR(CD-1) mouse at 10 mg/kg, po administered via gavage by triple quadrupole mass spectrometric analysis; format: ADME, organism-based; set-up: dose 10 mg/kg, route oral, time infinity; settings: in vivo; procedure, shortened: as §1
[6] = target: T1, Discoidin domain-containing receptor 2 (Homo sapiens, UniProt Q16832); experiment: Inhibition of DDR2 (unknown origin) using poly (Glu, Tyr) 4:1 substrate after 60 mins by ELISA
T1 sequence (Q16832 whole entry): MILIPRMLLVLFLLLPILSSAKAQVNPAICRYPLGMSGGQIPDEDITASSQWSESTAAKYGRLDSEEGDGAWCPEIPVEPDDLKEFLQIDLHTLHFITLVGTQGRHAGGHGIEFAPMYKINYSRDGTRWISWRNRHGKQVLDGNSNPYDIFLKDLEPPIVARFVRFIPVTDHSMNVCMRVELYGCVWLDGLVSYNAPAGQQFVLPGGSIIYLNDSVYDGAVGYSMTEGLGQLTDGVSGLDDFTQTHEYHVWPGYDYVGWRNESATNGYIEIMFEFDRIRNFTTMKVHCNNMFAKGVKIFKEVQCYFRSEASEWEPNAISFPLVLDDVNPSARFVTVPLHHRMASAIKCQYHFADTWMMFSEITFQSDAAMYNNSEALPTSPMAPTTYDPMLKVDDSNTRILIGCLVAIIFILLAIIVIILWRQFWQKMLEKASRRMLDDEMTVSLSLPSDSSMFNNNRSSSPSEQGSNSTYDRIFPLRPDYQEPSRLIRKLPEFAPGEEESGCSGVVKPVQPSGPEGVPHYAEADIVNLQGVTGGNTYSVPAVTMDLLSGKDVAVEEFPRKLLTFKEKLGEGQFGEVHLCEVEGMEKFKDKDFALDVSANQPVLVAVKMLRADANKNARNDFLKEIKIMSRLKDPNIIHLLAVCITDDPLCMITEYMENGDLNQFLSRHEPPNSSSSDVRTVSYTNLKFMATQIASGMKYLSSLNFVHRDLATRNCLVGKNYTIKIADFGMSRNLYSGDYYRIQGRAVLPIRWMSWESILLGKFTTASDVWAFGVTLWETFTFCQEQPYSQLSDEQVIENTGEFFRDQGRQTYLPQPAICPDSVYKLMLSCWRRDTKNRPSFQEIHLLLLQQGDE

[7] = Tmax in ICR(CD-1) mouse at 10 mg/kg, po administered via gavage by triple quadrupole mass spectrometric analysis; format: ADME, organism-based; settings: in vivo; procedure, shortened: as §2
NCI-H2286 [8] = experiment: Antiproliferative activity against human NCI-H2286 cells after 72 hrs by CCK8 assay; settings: NCI-H2286, 72 h
NCI-H2286 [9] = experiment: Antiproliferative activity against human NCI-H2286 cells at 100 nM after 72 hrs by CCK8 assay relative to control; format: functional
[10] = target: T2, Discoidin domain-containing receptor 2 (Homo sapiens) (UniProt Q16832); experiment: Inhibition of DDR2 (unknown origin) at 1000 nM using poly (Glu, Tyr) 4:1 substrate after 60 mins by ELISA relative to control
T2 sequence (whole entry): T1 sequence (Q16832 whole entry)
Procedure, shortened: (§3)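 ELISA with purified recombinant DDR2 on poly(Glu,Tyr) 4:1 precoated at 20 µg/mL. 10 µM ATP in HEPES pH 7.4 buffer with MgCl2, MnCl2, Na3VO4 and DTT, 1% DMSO; 60 min at 37 °C. Phosphotyrosine detected by PY99 and HRP anti-mouse IgG with o-phenylenediamine at A490. Inhibition = 1−A490/A490control; two separate experiments.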

[11] = target: T2, Discoidin domain-containing receptor 2 (Homo sapiens); experiment: Inhibition of DDR2 (unknown origin) at 100 nM using poly (Glu, Tyr) 4:1 substrate after 60 mins by ELISA relative to control; procedure, shortened: as §3
[12] = target: Fibroblast growth factor receptor 1 (Homo sapiens, UniProt P11362); experiment: Inhibition of FGFR1 (unknown origin) after 60 mins by ELISA
Sequence of Fibroblast growth factor receptor 1 (P11362 whole entry): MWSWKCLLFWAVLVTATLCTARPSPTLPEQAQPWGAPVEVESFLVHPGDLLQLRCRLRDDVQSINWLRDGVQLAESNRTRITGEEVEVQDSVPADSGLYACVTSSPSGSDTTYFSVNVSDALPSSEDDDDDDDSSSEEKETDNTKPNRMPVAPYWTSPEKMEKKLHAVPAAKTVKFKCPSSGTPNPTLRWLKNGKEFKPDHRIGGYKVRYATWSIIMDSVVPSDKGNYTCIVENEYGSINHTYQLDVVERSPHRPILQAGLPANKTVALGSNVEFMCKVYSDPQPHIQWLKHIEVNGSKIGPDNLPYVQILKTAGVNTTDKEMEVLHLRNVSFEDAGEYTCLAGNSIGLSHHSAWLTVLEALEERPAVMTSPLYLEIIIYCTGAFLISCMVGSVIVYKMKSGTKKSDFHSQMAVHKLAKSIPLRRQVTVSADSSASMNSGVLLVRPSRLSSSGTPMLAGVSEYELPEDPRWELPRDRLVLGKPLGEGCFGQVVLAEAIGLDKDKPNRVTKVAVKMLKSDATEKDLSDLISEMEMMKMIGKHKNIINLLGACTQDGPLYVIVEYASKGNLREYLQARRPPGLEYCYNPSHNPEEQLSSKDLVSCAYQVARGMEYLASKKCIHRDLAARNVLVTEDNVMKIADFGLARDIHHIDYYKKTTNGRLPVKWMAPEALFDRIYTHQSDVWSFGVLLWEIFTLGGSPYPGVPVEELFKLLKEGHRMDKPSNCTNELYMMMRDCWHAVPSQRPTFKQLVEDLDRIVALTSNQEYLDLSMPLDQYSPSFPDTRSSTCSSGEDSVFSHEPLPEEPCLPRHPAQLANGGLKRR

Cc1ccc(C(=O)Nc2cccc(C(F)(F)F)c2)cc1-c1ccc2c(-c3cnn(C)c3)n[nH]c2c1
Cmax [1]: 890 ng/mL | AUC(0-t) [2]: 3480 ng·h/mL | MRT [3]: 3.26 h | IC50 (KG-1): 65.7 nM | half-life [4]: 2.75 h | AUC(0-inf) [5]: 3480 ng·h/mL | IC50 [6]: 4.4 nM | Tmax [7]: 1.17 h | IC50 (NCI-H2286 [8]): 24.3 nM

CCCn1cc(-c2n[nH]c3cc(-c4cc(C(=O)Nc5cccc(C(F)(F)F)c5)ccc4C)ccc23)cn1
Activity (NCI-H2286 [9]): 41% | IC50 (KG-1): 358 nM | IC50 [6]: 3.2 nM

Cc1ccc(C(=O)Nc2cccc(C(C)(C)C#N)c2)cc1-c1ccc2cn[nH]c2c1
IC50 [6]: 2.7 nM

Nc1n[nH]c2ccc(-c3cccc(NC(=O)c4cccc(C(F)(F)F)c4)c3)cc12
inhibition [10]: 35.9% | inhibition [11]: 13.1%

Cc1ccc(C(=O)Nc2cccc(C(C)C)c2)cc1-c1ccc2cn[nH]c2c1
IC50 [6]: 1.2 nM

Cc1ccc(C(=O)Nc2cccc(C(F)(F)F)c2)cc1-c1ccc2c(-c3cnn(CCO)c3)n[nH]c2c1
Activity (NCI-H2286 [9]): 35% | IC50 (KG-1): 174 nM | IC50 [6]: 2.9 nM

CCn1cc(-c2n[nH]c3cc(-c4cc(C(=O)Nc5cccc(C(F)(F)F)c5)ccc4C)ccc23)cn1
IC50 (KG-1): 257 nM | IC50 [6]: 2.6 nM | IC50 (NCI-H2286 [8]): 19.8 nM

Cc1ccc(C(=O)Nc2cccc(C(F)(F)F)c2)cc1-c1ccc2c(-c3ccc(N4CCC(N5CCOCC5)CC4)cc3)n[nH]c2c1
IC50 (KG-1): 177 nM | IC50 [6]: 8.7 nM

Cc1ccc(C(=O)Nc2cc(CN3CCN(C)CC3)cc(C(F)(F)F)c2)cc1-c1ccc2cn[nH]c2c1
IC50 [6]: 4.7 nM

Cc1ccc(C(=O)Nc2cccc(C(F)(F)F)c2)cc1-c1ccc2c(-c3cnn(C4CCOC4)c3)n[nH]c2c1 (stereo unspecified)
IC50 (KG-1): 304 nM | IC50 [6]: 6.2 nM | IC50 (NCI-H2286 [8]): 69.7 nM

Cc1ccc(C(=O)NCc2cccc(N3CCN(C)CC3)c2)cc1-c1ccc2cn[nH]c2c1
inhibition [11]: 23.2%

Cc1ccc(C(=O)Nc2cccc(N3CCN(C)CC3)c2)cc1-c1ccc2cn[nH]c2c1
inhibition [11]: 37.3%

Cc1ccc(C(=O)Nc2cccc(C(F)(F)F)c2)cc1-c1ccc2c(-c3cnn(C4CCCCO4)c3)n[nH]c2c1 (stereo unspecified)
Activity (NCI-H2286 [9]): 45% | IC50 (KG-1): 121 nM | IC50 [6]: 5.2 nM

Cc1ccc(C(=O)Nc2cccc(C(F)(F)F)c2)cc1-c1ccc2c(-c3ccc(N4CCN(C)CC4)cc3)n[nH]c2c1
Cmax [1]: 15.9 ng/mL | AUC(0-t) [2]: 44 ng·h/mL | IC50 (KG-1): 136 nM | IC50 [6]: 8.8 nM | Tmax [7]: 1.33 h | IC50 (NCI-H2286 [8]): 89.5 nM

Nc1n[nH]c2cc(-c3cccc(NC(=O)c4cccc(C(F)(F)F)c4)c3)ccc12
inhibition [10]: 24.8% | inhibition [11]: 22.8%

Cc1ccc(C(=O)Nc2cccc(C(F)(F)F)c2)cc1-c1ccc2c(-c3cn[nH]c3)n[nH]c2c1
IC50 (KG-1): > 1000 nM | IC50 [6]: 55.6 nM | IC50 (NCI-H2286 [8]): > 1000 nM | IC50 [12]: > 100 nM

Cc1ccc(C(=O)Nc2cccc(C(F)(F)F)c2)cc1-c1ccc2c(-c3cnn(CCN4CCOCC4)c3)n[nH]c2c1
Activity (NCI-H2286 [9]): 49% | IC50 (KG-1): 114 nM | IC50 [6]: 2.6 nM

O=C(Nc1cccc(C(F)(F)F)c1)c1cccc(-c2ccc3cn[nH]c3c2)c1
inhibition [10]: 84.7% | inhibition [11]: 58.2%

Cc1ccc(C(=O)Nc2cccc(C(F)(F)F)c2)cc1-c1ccc2c(-c3cnn(C4CCN(C)CC4)c3)n[nH]c2c1
Cmax [1]: 170 ng/mL | AUC(0-t) [2]: 552 ng·h/mL | MRT [3]: 3.96 h | IC50 (KG-1): 93.3 nM | half-life [4]: 2.75 h | AUC(0-inf) [5]: 563 ng·h/mL | IC50 [6]: 3.8 nM | Tmax [7]: 1.33 h | IC50 (NCI-H2286 [8]): 56.5 nM

Cc1ccc(C(=O)Nc2cccc(C(F)(F)F)c2)cc1-c1ccc2c(-c3ccc(C(=O)N4CCN(C)CC4)cc3)n[nH]c2c1
Activity (NCI-H2286 [9]): 45% | IC50 (KG-1): 300 nM | IC50 [6]: 6.5 nM

Cc1ccc(-c2ccc3cn[nH]c3c2)cc1NC(=O)c1cccc(C(F)(F)F)c1
inhibition [11]: 37.3%

Cc1ccc(C(=O)Nc2cccc(C(F)(F)F)c2)cc1-c1ccc2c(-c3ccc(N4CCOCC4)cc3)n[nH]c2c1
IC50 (KG-1): 561 nM | IC50 [6]: 21.6 nM | IC50 (NCI-H2286 [8]): 140 nM

Cc1ccc(C(=O)Nc2cccc(C(F)(F)F)c2)cc1-c1ccc2c(-c3cnn(C(C)C)c3)n[nH]c2c1
Activity (NCI-H2286 [9]): 31% | IC50 (KG-1): 452 nM | IC50 [6]: 7.7 nM

CCN1CCN(Cc2cc(NC(=O)c3ccc(C)c(-c4ccc5cn[nH]c5c4)c3)cc(C(F)(F)F)c2)CC1
IC50 [6]: 3.9 nM

Cc1ccc(C(=O)Nc2cccc(C(F)(F)F)c2)cc1-c1ccc2c(-c3cnn(CC(=O)N(C)C)c3)n[nH]c2c1
IC50 (KG-1): 441 nM | IC50 [6]: 2.7 nM | IC50 (NCI-H2286 [8]): > 1000 nM

Cc1ccc(C(=O)Nc2cccc(CN3CCN(C)CC3)c2)cc1-c1ccc2cn[nH]c2c1
IC50 [6]: 75.9 nM

Cc1ccc(C(=O)Nc2ccc(N3CCN(C)CC3)cc2)cc1-c1ccc2cn[nH]c2c1
inhibition [11]: 25.8%

COc1ccc(NC(=O)c2cccc(C(F)(F)F)c2)cc1-c1ccc2cn[nH]c2c1
IC50 [6]: 67.9 nM

O=C(Nc1ccc(Cl)c(-c2ccc3cn[nH]c3c2)c1)c1cccc(C(F)(F)F)c1
IC50 [6]: 9.5 nM

Cn1ncc2ccc(-c3cccc(NC(=O)c4cccc(C(F)(F)F)c4)c3)cc21
inhibition [10]: 29.8% | inhibition [11]: 7.6%

Cc1ccc(C(=O)NCc2cccc(C(F)(F)F)c2)cc1-c1ccc2cn[nH]c2c1
IC50 [6]: 8 nM

O=C(Nc1cccc(-c2ccc3cn[nH]c3c2)c1)Nc1cccc(C(F)(F)F)c1
inhibition [10]: 53.3% | inhibition [11]: 20.1%

Cc1ccc(C(=O)Nc2cccc(C(F)(F)F)c2)cc1-c1ccc2c(-c3cnn(CC(C)O)c3)n[nH]c2c1 (stereo unspecified)
Cmax [1]: 202 ng/mL | AUC(0-t) [2]: 324 ng·h/mL | MRT [3]: 1.37 h | IC50 (KG-1): 339 nM | half-life [4]: 0.75 h | AUC(0-inf) [5]: 334 ng·h/mL | IC50 [6]: 3.7 nM | Tmax [7]: 0.25 h | IC50 (NCI-H2286 [8]): 196 nM

Cc1ccc(NC(=O)c2cccc(C(F)(F)F)c2)cc1-c1ccc2cn[nH]c2c1
IC50 [6]: 5.5 nM

O=C(Nc1ccc(F)c(-c2ccc3cn[nH]c3c2)c1)c1cccc(C(F)(F)F)c1
IC50 [6]: 64.3 nM

Cc1ccc(C(=O)Nc2ccc(CN3CCN(C)CC3)cc2)cc1-c1ccc2cn[nH]c2c1
IC50 [6]: 6.7 nM

Cc1ccc(C(=O)Nc2cc(CN3CCN(CCO)CC3)cc(C(F)(F)F)c2)cc1-c1ccc2cn[nH]c2c1
IC50 [6]: 3.4 nM

Cc1cc(NC(=O)c2cccc(C(F)(F)F)c2)cc(-c2ccc3cn[nH]c3c2)c1
inhibition [11]: 27.4%

Cc1ccc(C(=O)Nc2cc(CN3CCN(C4CCCC4)CC3)cc(C(F)(F)F)c2)cc1-c1ccc2cn[nH]c2c1
IC50 [6]: 7 nM

Cc1c(NC(=O)c2cccc(C(F)(F)F)c2)cccc1-c1ccc2cn[nH]c2c1
inhibition [11]: 41.8%

Cc1ccc(C(=O)Nc2cccc(C(F)(F)F)c2)cc1-c1ccc2c(-c3ccc(CN4CCN(C)CC4)cc3)n[nH]c2c1
Activity (NCI-H2286 [9]): 13% | IC50 (KG-1): 120 nM | IC50 [6]: 6.2 nM
